# Numbering of substitutions follows the chain as printed. “Also recorded” adds a separate entry of the source.
# Key:
# PTP1B1-405 [1] = target: T1, PTP1B1-405 (Homo sapiens, UniProt P18031); assay: Binding of recombinant protein to bead-immobilized compound; conditions: in vitro
# T1 sequence (P18031 1-405): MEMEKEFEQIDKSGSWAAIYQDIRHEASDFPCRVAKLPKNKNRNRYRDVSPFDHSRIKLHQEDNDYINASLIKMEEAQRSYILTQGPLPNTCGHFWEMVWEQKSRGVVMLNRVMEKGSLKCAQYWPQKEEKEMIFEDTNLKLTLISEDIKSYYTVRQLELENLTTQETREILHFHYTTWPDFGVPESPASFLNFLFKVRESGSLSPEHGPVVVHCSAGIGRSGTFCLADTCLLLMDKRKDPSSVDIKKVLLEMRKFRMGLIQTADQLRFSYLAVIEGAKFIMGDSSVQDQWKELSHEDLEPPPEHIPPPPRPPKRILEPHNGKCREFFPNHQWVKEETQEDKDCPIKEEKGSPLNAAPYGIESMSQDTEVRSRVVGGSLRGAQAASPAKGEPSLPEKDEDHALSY
# Method in brief: (§1)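 Beads were washed in the same buffer plus 0.01% NP-40 and 1% glycerol, then heat-eluted in SDS sample buffer. Eluates were run on 10% SDS-PAGE and stained with Coomassie or silver.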
# PTP1B1-405 [2] = target: T1, PTP1B1-405; assay: Limited proteolysis with trypsin; conditions: saturating concentrations of MSI-1436 (5 μM)
# [3] = system: panel of breast cancer cells; assay: Annexin/PI staining; assay type: cell-based; conditions: cells sensitive to Lapatinib
# Method in brief: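 Cells (1 × 10^5) plated in 6-well plates in growth medium, left untreated or given test compound at 2 and 5 μM. Stained with annexin and PI per kit instructions, then analysed by flow cytometry.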
# PTP1B1-321 = target: T2, PTP1B1-321 (Homo sapiens, UniProt P18031); assay: Binding of recombinant protein to bead-immobilized compound; conditions: in vitro
# T2 sequence (P18031 1-321): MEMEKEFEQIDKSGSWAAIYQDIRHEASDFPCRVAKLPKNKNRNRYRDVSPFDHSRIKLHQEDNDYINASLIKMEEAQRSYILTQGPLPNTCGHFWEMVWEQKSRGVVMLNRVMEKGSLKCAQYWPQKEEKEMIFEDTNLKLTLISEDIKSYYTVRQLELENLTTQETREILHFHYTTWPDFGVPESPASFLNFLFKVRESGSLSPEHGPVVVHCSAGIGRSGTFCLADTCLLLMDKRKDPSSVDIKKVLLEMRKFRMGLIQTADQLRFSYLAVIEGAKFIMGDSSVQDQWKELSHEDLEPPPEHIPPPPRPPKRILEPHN
# Method in brief: as §1
# [4] = system: BT474 xenografts re-expressing wild type or L192A/S372P PTP1B; assay: BT474 xenografts with PTP1B suppressed and re-expressed; assay type: in vivo, mouse; conditions: 5 mg/kg, two independent experiments
# Method in brief: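 BT474 cells with PTP1B suppressed by RNAi and re-expressing wild type or mutant PTP1B were used. Luciferase-expressing cells (5×10^6) were injected orthotopically into mammary fat pads of SCID-beige mice in 1:1 DMEM/growth factor-reduced Matrigel. Mice were randomised to saline or test compound 5 mg/kg i.p. every third day. Tumours were followed by luciferin imaging and by palpation (volume = width2 × length/2) three times weekly.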
# BT-474 cells = assay: Cell migration assay; assay type: cell-based; conditions: HER2-positive, MSI-1436 5 µM
# SKBR3 cells = assay: Cell migration assay; assay type: cell-based; conditions: HER2-positive, MSI-1436 5 µM
# PTP1B (1-367) = target: T3, PTP1B (1-367) (Homo sapiens, UniProt P18031); assay: PTP assay, truncation mutant; assay type: biochemical; conditions: similar to PTP1B1-321
# T3 sequence (P18031 1-367): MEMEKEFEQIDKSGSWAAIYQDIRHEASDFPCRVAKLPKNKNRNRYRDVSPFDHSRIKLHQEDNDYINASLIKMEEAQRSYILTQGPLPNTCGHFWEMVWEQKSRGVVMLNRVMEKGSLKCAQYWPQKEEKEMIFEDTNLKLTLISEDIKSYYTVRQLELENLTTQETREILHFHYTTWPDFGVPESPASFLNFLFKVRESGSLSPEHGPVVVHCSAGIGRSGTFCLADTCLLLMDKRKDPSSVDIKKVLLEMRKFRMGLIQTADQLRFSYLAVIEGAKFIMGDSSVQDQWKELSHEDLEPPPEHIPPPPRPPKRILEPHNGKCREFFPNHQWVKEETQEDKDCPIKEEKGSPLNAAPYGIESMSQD
# Method in brief: (§2)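 Continuous fluorescence PTP assay with 10 nM purified PTP1B and 10 μM DiFMUP substrate. Emission at 450 nm was monitored for 20 minutes.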
# PTP1B1-405 L192A/S372P = target: T4, PTP1B1-405 L192A/S372P (Homo sapiens, UniProt P18031, L192A/S372P); assay: PTP assay, double point mutant; assay type: biochemical
# T4 sequence (P18031 1-405 L192A/S372P): T1 sequence (P18031 1-405) with L192A, S372P
# Method in brief: as §2
# [5] = system: panel of breast cancer cells; assay: Cell proliferation assay; assay type: cell-based
# Method in brief: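 Cells (1 × 10^4) per well were grown 12–96 hours in growth medium without or with test compound (2 and 5 μM). Proliferation was read by CellTiter-Glo luminescence.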
# [6] = system: tyrosine phosphorylation-dependent signaling in tumors; assay: Immunoblotting of tumor lysates from NDL2 mice; assay type: in vivo; conditions: tumor samples from treated NDL2 animals
# Method in brief: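 Tumours from treated NDL2 mice were dissected free of connective tissue, ground under liquid nitrogen and lysed 30 min on ice. Lysis buffer: HEPES pH 7.4, glycerol, Triton X-100, NaCl, EGTA, 1 mM orthovanadate, 20 mM NaF, protease inhibitors. Lysates were cleared at 12,000 x g, 15 min, 4 °C. Lysate (20 μg) was blotted with anti-phosphotyrosine (4G10), anti-p62DOK and anti-phospho-Erk, then stripped and reprobed with total-protein antibodies.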
smiles,measurement,setting,value
"CC(C)[C@@H](CC[C@@H](C)[C@H]1CC[C@H]2[C@@H]3[C@H](O)C[C@H]4C[C@@H](NCCCNCCCCNCCCN)CC[C@]4(C)[C@H]3CC[C@]12C)OS(=O)(=O)O [MSI-1436, Trodusquemine]",binding to bead-immobilized compound,PTP1B1-405 [1],bound
same,sensitivity to trypsin,PTP1B1-405 [2],more trypsin-resistant state
same,apoptosis,[3],limited effect on apoptosis
same,binding to bead-immobilized compound,PTP1B1-321,bound
same,sensitivity of xenografts re-expressing wild type PTP1B versus mutant protein,[4],more sensitive
same,migration,BT-474 cells,attenuated migration
same,migration,SKBR3 cells,attenuated migration
same,inhibitory potency compared to PTP1B1-405 and PTP1B1-394,PTP1B (1-367),lower
same,inhibition by MSI-1436,PTP1B1-405 L192A/S372P,complete loss of inhibition; also recorded: insensitive to MSI-1436
same,nature of effects (cytostatic versus cytotoxic),[5],"primarily cytostatic, rather than cytotoxic"
same,proliferation,"[5]; cells sensitive to Lapatinib, MSI-1436 2 and 5 μM",inhibited proliferation
same,phosphorylation of p44/42 MAP kinase,[6],decrease
same,tyrosine phosphorylation of p62DOK,[6],significant increase

# Source: article PMC4062594 (Nature chemical biology, 2014)
